Data on three molecules can be found in ChEMBL document CHEMBL4823251, “Structure-Based Exploration of Selectivity for ATM Inhibitors in Huntington's Disease” (J Med Chem, 2021).

Values after ≈ are worked out from the molar mass of the structure shown.

The nature of data set [1]: Kinetic solubility of the compound in pH 7.4 PBS buffer incubated for 2 hrs using orbital shaker by LC-UV mass spectrometry. Format: physicochemical. Conditions: read-out: Kinetic_solubility. The method in brief: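 Shaken on an orbital shaker for 2 h at room temperature, then filtered. Filtrate analysed by LC-UV with MS confirmation, calibrated against 200 μM and 10 μM DMSO dilutions.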

The nature of data set [2]: Aqueous solubility of the compound in pH 7.4. Format: physicochemical. The settings on record: buffer.
The target of data set [3] is Serine/threonine-protein kinase ATR (Homo sapiens, UniProt Q13535). Put plainly: Inhibition of ATR in human HT-29 cells assessed as reduction in CHK1 phosphorylation incubated for 4 hrs. Format: cell-based. In a few lines: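 HT29 cells seeded at 25k/well overnight, then treated with compound titrations (0.3% DMSO) plus 10 μM gemcitabine for 4 h. Cells fixed in paraformaldehyde, permeabilized with Triton-X, and stained for phospho-Chk1 and total Chk1 using LI-COR IRDye detection. Ratio normalized to DMSO and 30 μM AZ-20 controls. IC50 is the mean of at least two experiments.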
Serine/threonine-protein kinase ATR, sequence (Q13535 whole entry): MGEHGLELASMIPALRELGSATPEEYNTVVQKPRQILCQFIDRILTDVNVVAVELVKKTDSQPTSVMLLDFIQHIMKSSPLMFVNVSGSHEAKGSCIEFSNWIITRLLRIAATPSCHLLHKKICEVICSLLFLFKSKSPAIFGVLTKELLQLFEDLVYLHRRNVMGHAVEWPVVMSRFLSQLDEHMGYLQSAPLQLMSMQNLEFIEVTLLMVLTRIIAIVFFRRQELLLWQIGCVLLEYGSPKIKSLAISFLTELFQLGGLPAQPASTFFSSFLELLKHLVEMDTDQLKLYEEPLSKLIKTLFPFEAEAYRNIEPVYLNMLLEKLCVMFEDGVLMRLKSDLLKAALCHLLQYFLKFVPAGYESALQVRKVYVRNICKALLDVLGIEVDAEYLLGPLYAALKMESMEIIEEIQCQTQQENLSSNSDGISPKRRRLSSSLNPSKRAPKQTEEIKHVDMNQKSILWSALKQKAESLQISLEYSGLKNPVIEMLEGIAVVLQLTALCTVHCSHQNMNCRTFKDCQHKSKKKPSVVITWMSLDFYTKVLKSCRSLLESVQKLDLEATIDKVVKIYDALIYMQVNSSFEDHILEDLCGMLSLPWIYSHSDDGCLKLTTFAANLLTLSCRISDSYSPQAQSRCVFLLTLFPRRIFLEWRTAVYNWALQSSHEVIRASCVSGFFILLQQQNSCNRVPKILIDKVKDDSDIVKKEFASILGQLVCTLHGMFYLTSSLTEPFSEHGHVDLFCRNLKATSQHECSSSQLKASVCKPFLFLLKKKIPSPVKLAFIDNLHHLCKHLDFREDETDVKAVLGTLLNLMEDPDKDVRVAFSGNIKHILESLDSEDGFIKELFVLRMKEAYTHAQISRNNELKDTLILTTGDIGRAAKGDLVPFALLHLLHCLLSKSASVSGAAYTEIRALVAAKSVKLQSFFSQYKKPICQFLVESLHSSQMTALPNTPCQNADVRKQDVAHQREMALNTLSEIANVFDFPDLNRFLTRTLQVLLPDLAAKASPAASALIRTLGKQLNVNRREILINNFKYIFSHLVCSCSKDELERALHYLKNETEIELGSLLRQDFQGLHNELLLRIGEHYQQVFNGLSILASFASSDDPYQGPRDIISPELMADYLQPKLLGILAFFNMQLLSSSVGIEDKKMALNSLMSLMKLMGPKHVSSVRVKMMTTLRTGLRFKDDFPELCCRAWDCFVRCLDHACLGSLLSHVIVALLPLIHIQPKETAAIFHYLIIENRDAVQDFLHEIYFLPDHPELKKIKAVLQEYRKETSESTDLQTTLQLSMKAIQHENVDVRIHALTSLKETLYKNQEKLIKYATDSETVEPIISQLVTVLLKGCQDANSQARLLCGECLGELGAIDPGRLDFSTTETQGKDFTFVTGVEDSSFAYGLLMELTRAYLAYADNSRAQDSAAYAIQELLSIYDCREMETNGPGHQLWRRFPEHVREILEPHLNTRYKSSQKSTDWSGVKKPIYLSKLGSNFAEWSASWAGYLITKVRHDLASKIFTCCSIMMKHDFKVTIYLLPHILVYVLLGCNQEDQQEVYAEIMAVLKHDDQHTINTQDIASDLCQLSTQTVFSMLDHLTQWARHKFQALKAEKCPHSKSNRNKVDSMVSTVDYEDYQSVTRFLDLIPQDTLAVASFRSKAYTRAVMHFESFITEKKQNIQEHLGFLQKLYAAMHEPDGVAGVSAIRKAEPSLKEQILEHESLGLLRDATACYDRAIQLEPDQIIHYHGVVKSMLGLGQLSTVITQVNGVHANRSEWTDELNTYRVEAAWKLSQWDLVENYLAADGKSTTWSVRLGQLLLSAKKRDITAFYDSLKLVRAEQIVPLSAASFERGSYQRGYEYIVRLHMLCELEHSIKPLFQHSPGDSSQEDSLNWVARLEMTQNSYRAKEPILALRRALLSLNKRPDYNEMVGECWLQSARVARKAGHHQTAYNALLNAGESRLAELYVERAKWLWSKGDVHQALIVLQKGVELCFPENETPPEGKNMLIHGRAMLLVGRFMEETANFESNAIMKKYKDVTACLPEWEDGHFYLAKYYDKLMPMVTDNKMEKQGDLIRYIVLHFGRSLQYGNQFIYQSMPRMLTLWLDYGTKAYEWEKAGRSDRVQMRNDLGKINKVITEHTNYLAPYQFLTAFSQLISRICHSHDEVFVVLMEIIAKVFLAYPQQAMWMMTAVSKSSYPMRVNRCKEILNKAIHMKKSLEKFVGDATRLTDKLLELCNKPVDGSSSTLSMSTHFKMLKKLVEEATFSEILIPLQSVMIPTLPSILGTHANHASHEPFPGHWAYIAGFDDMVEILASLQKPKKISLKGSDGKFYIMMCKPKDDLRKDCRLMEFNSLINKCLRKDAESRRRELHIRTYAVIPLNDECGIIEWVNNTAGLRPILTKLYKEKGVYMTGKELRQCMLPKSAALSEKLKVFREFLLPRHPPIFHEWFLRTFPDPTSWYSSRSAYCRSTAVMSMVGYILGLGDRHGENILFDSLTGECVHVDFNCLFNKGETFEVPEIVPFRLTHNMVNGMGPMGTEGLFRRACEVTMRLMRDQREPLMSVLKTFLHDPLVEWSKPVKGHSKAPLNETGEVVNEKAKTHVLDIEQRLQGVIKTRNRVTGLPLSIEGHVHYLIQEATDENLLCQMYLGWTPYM

Data set [4] addresses DNA-dependent protein kinase catalytic subunit (Homo sapiens, UniProt P78527). As to the kind of experiment: Inhibition of DNA-PK isolated from human HeLa nuclear extract using full length His-tagged p53 as substrate measured after 75 mins in presence of ATP by HTRF assay. Format: subcellular, Nucleus. In a few lines:
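Buffer was 50 mM HEPES pH 7.5, 5 mM MgCl₂, 0.01% Brij35, 1 mM DTT and 1 μg/mL sheared calf thymus DNA; reaction ran 75 min at 20 °C. Stopped with d2-anti-6HIS and cryptate anti-phospho-p53 antibodies in KF/EDTA buffer. Read at 665/620 nm after 7 h.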
(In general: TR-FRET usually uses a lanthanide donor and a delayed reading to cut background.)

The target in data set [5] is Phosphatidylinositol 3-kinase catalytic subunit type 3 (Homo sapiens, UniProt Q8NEB9). As to the kind of experiment: Inhibition of full length recombinant GST-tagged human VPS34 expressed in baculovirus expression system using PI/PS as substrate incubated for 60 mins in presence of ATP at Km concentration by luminescence assay.
Phosphatidylinositol 3-kinase catalytic subunit type 3, sequence (Q8NEB9 whole entry): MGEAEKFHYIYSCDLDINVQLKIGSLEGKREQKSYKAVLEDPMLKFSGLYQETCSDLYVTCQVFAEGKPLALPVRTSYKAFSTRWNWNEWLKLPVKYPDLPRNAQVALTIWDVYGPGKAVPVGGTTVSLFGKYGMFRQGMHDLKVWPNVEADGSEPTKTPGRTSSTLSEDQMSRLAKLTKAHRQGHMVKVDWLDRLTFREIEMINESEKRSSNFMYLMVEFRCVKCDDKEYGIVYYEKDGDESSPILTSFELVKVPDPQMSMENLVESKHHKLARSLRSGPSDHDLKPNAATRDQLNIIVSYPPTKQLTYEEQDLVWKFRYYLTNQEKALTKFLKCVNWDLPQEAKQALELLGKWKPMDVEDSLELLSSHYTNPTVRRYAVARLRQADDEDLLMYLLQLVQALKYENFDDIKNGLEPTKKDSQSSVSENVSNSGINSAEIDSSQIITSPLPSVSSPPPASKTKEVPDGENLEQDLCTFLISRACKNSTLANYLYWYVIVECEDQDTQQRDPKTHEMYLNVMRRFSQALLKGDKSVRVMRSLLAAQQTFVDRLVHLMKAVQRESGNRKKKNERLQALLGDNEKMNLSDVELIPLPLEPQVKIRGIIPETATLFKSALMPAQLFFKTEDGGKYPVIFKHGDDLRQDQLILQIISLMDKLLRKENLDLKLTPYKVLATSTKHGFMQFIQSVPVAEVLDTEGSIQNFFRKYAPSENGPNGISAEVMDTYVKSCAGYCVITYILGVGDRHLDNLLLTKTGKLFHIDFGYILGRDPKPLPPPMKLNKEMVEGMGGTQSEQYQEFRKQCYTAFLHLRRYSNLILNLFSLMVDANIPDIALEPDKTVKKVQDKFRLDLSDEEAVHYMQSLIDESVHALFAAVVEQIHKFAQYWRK

Consider `COc1ccc2c(c1)Cc1cccc(-c3cc(=O)cc(N4CCOCC4)o3)c1S2`, for which the solubility kinetic at 2 h in data set [1] came to 11 µg/mL (≈ 27 µM). For the same molecule, in data set [2], the solubility (usually the concentration that dissolves in the medium under given conditions) came to 1 µg/mL (≈ 2.45 µM).

In the case of `C[C@@H]1CN(c2cc(N3C[C@@H]4C[C@@H]4[C@@H]3Cc3ccccc3)[nH]c(=O)c2)CCO1`, the IC50 (as a rule, the concentration needed to halve the response being measured) in data set [3] was found to be 13000 nM. Besides, the solubility kinetic at 2 h in data set [1] came to 23 µg/mL (≈ 62.9 µM). The Ki (commonly a dissociation constant, usually derived from enzyme kinetics or from competition with a known ligand) in data set [4] came to 7 nM; in data set [5], 750 nM.

`O=c1cc(N2CCOCC2)cc(N2CCCC[C@@H]2Cc2ccccc2)[nH]1`: the concentration for half-maximal inhibition (IC50) in data set [3] is 8000 nM. The solubility kinetic at 2 h in data set [1] worked out at 59 µg/mL (≈ 167 µM). Besides, the inhibition constant (Ki) in data set [5] was determined as 170 nM.
